Article PMC2647857 (Journal of the American Chemical Society, 2009)
Several values for one entry are separate records, joined by “and”; a condition that tells them apart may be missing. Identical values can stand only once. Like-named read-outs stand apart in the source and are kept apart here.

What was measured:
[1] = Spectroelectrochemical midpoint potential, ligand-free; format: physicochemical, Rhodnius prolixus; settings: for ΔEm = Em(mutant)−Em(standard) / Em: ligand-free
[2] = Spectroelectrochemical midpoint potential of the NO complex; format: physicochemical, Rhodnius prolixus; settings: for ΔpHΔ(Em,NO) = ΔEm,NO(pH7.5) − ΔEm,NO(pH5.5) / ΔEm,NO = Em(mutant)−Em(standard) / Em,NO: NO bound
Summary of the method: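 Spectroelectrochemistry of ~0.05 mM E. coli-expressed protein in 0.1 M sodium phosphate or acetate at pH 5.5, 6.5 and 7.5, 27 ± 1 °C. SNAP supplied NO at a level fully complexing both oxidation states. Ag/AgCl reference ([…] mV vs SHE). Absorbance versus applied potential fit to Nernst equation; pH dependence and mutant−standard differences derived.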

[3] = Histamine binding constant to Fe; set-up: species or system Rhodnius prolixus; settings: pH 7.5
[4] = Imidazole binding constant to Fe; set-up: species or system Rhodnius prolixus; settings: at both pH values (5.5 and 7.5)
[5] = ligand-free, cited from earlier work
[6] = NO bound, cited from earlier work
[7] = NO binding constant to Fe; set-up: species or system Rhodnius prolixus; settings: pH 7.5
[8] = read-out: Kd for NO dissociation, Fe(III), cited from earlier work

| Substance | ΔEm = Em(mutant)−Em(standard) ([1]; pH 5.5) [mV] | Em ([1]; pH 5.5, 27 °C) [mV vs. SHE] | ΔEm = Em(mutant)−Em(standard) ([1]; pH 7.5) [mV] | Em ([1]; pH 7.5, 27 °C) [mV vs. SHE] | ΔpHΔ(Em,NO) = ΔEm,NO(pH7.5) − ΔEm,NO(pH5.5) [2] [mV] | ΔEm,NO = Em(mutant)−Em(standard) ([2]; pH 5.5) [mV] | Em,NO ([2]; pH 5.5, 27 °C) [mV vs. SHE] | ΔEm,NO = Em(mutant)−Em(standard) ([2]; pH 6.5) [mV] | Em,NO ([2]; pH 6.5, 27 °C) [mV vs. SHE] | ΔEm,NO = Em(mutant)−Em(standard) ([2]; pH 7.5) | Em,NO ([2]; pH 7.5, 27 °C) [mV vs. SHE] | other results |
| --- | --- | --- | --- | --- | --- | --- | --- | --- | --- | --- | --- | --- |
| NP2-D1A,D128A: site-directed mutant of NP2-D1A, D128 replaced by Ala | 7±4 | −311±4 | −57±4 | −382±3 | 38±4 | −16±4 | 32±3 | −8±2 | 2±1 | 22±2 mV | 2±1 |  |
| NP2-D1A,E53Q: site-directed mutant of NP2-D1A, buried E53 replaced by Gln |  |  | 10±4 | −316±3 | 64±4 | 40±3 | 88±3 | 95±2 | 105±1 | 104 mV and 104±3 mV | 84±2 |  |
| NP2-D1A,E100A: site-directed mutant of NP2-D1A, E100 replaced by Ala | 6±6 | −312±6 | −32±6 | −357±5 | 24±3 | −5±2 | 43±2 | −5±2 | 5±1 | 19±2 mV | 0±1 | ΔEm = Em(mutant)−Em(standard) ([1]; pH 6.5): 17±7 mV; Em ([1]; pH 6.5, 27 °C): −310±3 mV vs. SHE; larger histamine binding constant than standard [3]: 0.7 log units |
| NP2-D1A,E124A: site-directed mutant of NP2-D1A, E124 replaced by Ala | 125±4 | −193±4 | 7±4 | −318±2 | −2±6 | 4±5 | 52±5 |  |  | 2±3 mV | −18±3 | increase in imidazole binding constant [4]: 0.7 log units |
| NP2-D1A,K127A: site-directed mutant of NP2-D1A, K127 replaced by Ala | −9±5 | −327±5 | −54±4 | −379±2 | 27±5 | −27±3 | 21±2 | −4±2 | 6±2 |  | −20±4 | ΔEm = Em(mutant)−Em(standard) ([1]; pH 6.5): −2±6 mV; Em ([1]; pH 6.5, 27 °C): −329±3 mV vs. SHE; midpoint potential more negative with respect to NP2-D1A ([1]; pH 7.5, absence of NO): 54 mV |
| NP2-D1A: D1A mutant of NP2 with M0 cleaved during expression, used as standard |  |  |  |  |  |  |  |  |  |  |  | decrease of NO-bound Em between pH 5.5 and 7.5 ([2]; NO complex): 68 mV; pH dependence of Em, negative shift ([2]; NO complex, pH 5.5–7.5 range): 34 mV/pH unit; Em ([5]; pH 5.5, 27 °C ref 20): −318±1 mV vs. SHE; Em ([5]; pH 6.5, 27 °C ref 20): −327±6 mV vs. SHE; Em ([5]; pH 7.5, 27 °C ref 20): −325±3 mV vs. SHE; Em,NO ([6]; pH 5.5, 27 °C ref 20): 48±1 mV vs. SHE; Em,NO ([6]; pH 6.5, 27 °C ref 20): 10±1 mV vs. SHE; Em,NO ([6]; pH 7.5, 27 °C ref 20): −20±1 mV vs. SHE |
| NP2–M0D1: recombinant wild-type nitrophorin 2 expressed with the N-terminal methionine present |  |  |  |  |  |  |  |  |  |  |  | NO formation constant Kf, Fe(III) form [7]: 2e+08 M⁻¹; Kd ([7]; read-out: NO dissociation constant Kd, Fe(III) form): 5 nM; Kd ([8]; pH 5.5 ref 19): 1 nM; Kd ([8]; pH 7.5 ref 19): 20 nM |
